Where two headings read alike, the source gives them in different places.
Key:
[1] = system: A549 (non-small lung cancer) cell line; assay: MTT cytotoxicity assay, A549 cells; format: cell-based, human; conditions: read-out: IC50, A549
[2] = system: KB (epidermoid carcinoma) cell line; assay: MTT cytotoxicity assay, KB cells; format: cell-based, human; conditions: read-out: IC50, KB
[3] = system: HepG2 (hepatoma carcinoma) cell line; assay: MTT cytotoxicity assay, HepG2 cells; format: cell-based, human; conditions: read-out: IC50, HepG2
[4] = system: Hek-293 human embryonic kidney cells; assay: MTT cytotoxicity assay, Hek-293 cells; format: cell-based; conditions: for IC50: read-out: IC50, Hek-293; for fold lower cytotoxicity against Hek-293 cells than to A549: Hek-293 vs A549
[5] = system: MCF7 (breast cancer) cell line; assay: MTT cytotoxicity assay, MCF7 cells; format: cell-based, human; conditions: read-out: IC50, MCF7
A549 cells [6] = assay: Annexin-V FITC and PI flow cytometry assay for apoptosis; format: cell-based, human; conditions: 48 hours
Outline: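 A549 cells seeded at 5×10^5 per 25 cm² flask, treated 48 h with test compound (0.45, 0.9, 1.8 μM), DMSO 1% vehicle or camptothecin 2 μM. Harvested, washed in cold PBS, resuspended in binding buffer, stained with annexin V plus PI (1 mg mL⁻¹ stock), 15 min at 37 °C, diluted in binding buffer, analysed by flow cytometry. Quadrants: live, early apoptotic, late apoptotic, necrotic.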

A549 cells [7] = assay: Cell cycle analysis by PI flow cytometry; format: cell-based, human; conditions: 24 hours
Outline: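 A549 cells seeded at 3×10^5 per 25 cm² flask; exposed 24 h to test compound (0.45, 0.9, 1.8 μM) or DMSO 0.5%. Cells washed twice in PBS, fixed in ice-cold 70% ethanol at –20 °C for 2 h, pelleted, treated with RNase A (2.5 mg mL⁻¹) 15 min at 37 °C, stained 30 min with PI (1 mg mL⁻¹ stock), then flow cytometry for phase distribution.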

## O=C1OCC2=C1C1(C(=O)Nc3ccc(Cl)cc31)C1=C(N2)C(=O)c2ccccc2C1=O (stereo not drawn) [Compound 7b, 5′-Chloro-3H-spiro[benzo[g]furo[3,4-b]quinoline-11,3′-indoline]-1,2′,5,10(4H)-tetraone]
[1]; Homo sapiens, A549, 72 h
  IC50: 1.41 ± 0.12 µM
[2]; Homo sapiens, KB, 72 h
  IC50: 3.15 ± 0.21 µM
[3]; Homo sapiens, HepG2, 72 h
  IC50: 2.32 ± 0.31 µM
[4]; Homo sapiens, HEK293, 72 h
  IC50: 3.32 ± 0.33 µM
[5]; Homo sapiens, MCF7, 72 h
  IC50: 4.2 ± 0.5 µM

## O=C1OCC2=C1C1(C(=O)N(Cc3ccc(Br)cc3F)c3ccccc31)C1=C(N2)C(=O)c2ccccc2C1=O (stereo not drawn) [Compound 7k, 1′-(4-Bromo-2-fluorobenzyl)-3H-spiro[benzo[g]furo[3,4-b]quinoline-11,3′-indoline]-1,2′,5,10(4H)-tetraone]
[1]; Homo sapiens, A549, 72 h
  IC50: 14 ± 1.59 µM
[2]; Homo sapiens, KB, 72 h
  IC50: 27.3 ± 2.15 µM
[3]; Homo sapiens, HepG2, 72 h
  IC50: 20.9 ± 2.36 µM
[4]; Homo sapiens, HEK293, 72 h
  IC50: > 28 µM
[5]; Homo sapiens, MCF7, 72 h
  IC50: 15.1 ± 1.59 µM

## O=C1OCC2=C1C1(C(=O)N(Cc3ccccc3)c3ccccc31)C1=C(N2)C(=O)c2ccccc2C1=O (stereo not drawn) [Compound 7h, 1′-Benzyl-3H-spiro[benzo[g]furo[3,4-b]quinoline-11,3′-indoline]-1,2′,5,10(4H)-tetraone]
[1]; Homo sapiens, A549, 72 h
  IC50: 1.71 ± 0.19 µM
[2]; Homo sapiens, KB, 72 h
  IC50: 3.96 ± 0.34 µM
[3]; Homo sapiens, HepG2, 72 h
  IC50: 4.24 ± 0.38 µM
[4]; Homo sapiens, HEK293, 72 h
  IC50: 2.72 ± 0.19 µM
[5]; Homo sapiens, MCF7, 72 h
  IC50: 3.73 ± 0.38 µM

## CC[C@@]1(O)C(=O)OCc2c1cc1n(c2=O)Cc2cc3ccccc3nc2-1 [Camptothecin, reference compound]
A549 cells [6]; A549, 2 μM
  % early apoptosis cells (Q2-4): 30.71%
  % late apoptosis cells (Q2-2): 11.05%
  % necrotic cells (Q2-1): 1.99%
  % total apoptosis cells: 41.76%

## Cc1ccc2c(c1)C1(C(=O)N2)C2=C(COC2=O)NC2=C1C(=O)c1ccccc1C2=O (stereo not drawn) [Compound 7c, 5′-Methyl-3H-spiro[benzo[g]furo[3,4-b]quinoline-11,3′-indoline]-1,2′,5,10(4H)-tetraone]
[1]; Homo sapiens, A549, 72 h
  IC50: 1.91 ± 0.2 µM
[2]; Homo sapiens, KB, 72 h
  IC50: 3.46 ± 0.33 µM
[3]; Homo sapiens, HepG2, 72 h
  IC50: 4.02 ± 0.45 µM
[4]; Homo sapiens, HEK293, 72 h
  IC50: 3.89 ± 0.4 µM
[5]; Homo sapiens, MCF7, 72 h
  IC50: 4.17 ± 0.48 µM

## O=C1OCC2=C1C1(C(=O)Nc3ccc(Br)cc31)C1=C(N2)C(=O)c2ccccc2C1=O (stereo not drawn) [Compound 7d, 5′-Bromo-3H-spiro[benzo[g]furo[3,4-b]quinoline-11,3′-indoline]-1,2′,5,10(4H)-tetraone]
[1]; Homo sapiens, A549, 72 h
  IC50: 1.62 ± 0.17 µM
[2]; Homo sapiens, KB, 72 h
  IC50: 4.75 ± 0.41 µM
[3]; Homo sapiens, HepG2, 72 h
  IC50: 4.34 ± 0.41 µM
[4]; Homo sapiens, HEK293, 72 h
  IC50: 3.52 ± 0.37 µM
[5]; Homo sapiens, MCF7, 72 h
  IC50: 2.07 ± 0.26 µM

## Cc1c2ccncc2c(C)c2c1[nH]c1ccccc12 [Ellipticine, reference compound]
[1]; Homo sapiens, A549, 72 h
  IC50: 1.34 ± 0.08 µM
[3]; Homo sapiens, HepG2, 72 h
  IC50: 2.07 ± 0.12 µM
[4]; Homo sapiens, HEK293, 72 h
  IC50: 5.64 ± 0.32 µM
[5]; Homo sapiens, MCF7, 72 h
  IC50: 2.07 ± 0.16 µM

## O=C1OCC2=C1C1(C(=O)N(Cc3ccc(C(F)(F)F)cc3)c3ccc(Cl)cc31)C1=C(N2)C(=O)c2ccccc2C1=O (stereo not drawn) [Compound 7l, 5′-Chloro-1′-(4-(trifluoromethyl)benzyl)-3H-spiro[benzo[g]furo[3,4-b]quinoline-11,3′-indoline]-1,2′,5,10(4H)-tetraone]
[1]; Homo sapiens, A549, 72 h
  IC50: 5.93 ± 0.64 µM
[2]; Homo sapiens, KB, 72 h
  IC50: 17.8 ± 1.68 µM
[3]; Homo sapiens, HepG2, 72 h
  IC50: 15.1 ± 1.7 µM
[4]; Homo sapiens, HEK293, 72 h
  IC50: > 27.7 µM
[5]; Homo sapiens, MCF7, 72 h
  IC50: 13.4 ± 1.23 µM

## Cc1ccc2c(c1)N(Cc1ccc(Br)cc1F)C(=O)C21C2=C(COC2=O)NC2=C1C(=O)c1ccccc1C2=O (stereo not drawn) [Compound 7m, 1′-(4-Bromo-2-fluorobenzyl)-6′-methyl-3H-spiro[benzo[g]furo[3,4-b]quinoline-11,3′-indoline]-1,2′,5,10(4H)-tetraone]
[1]; Homo sapiens, A549, 72 h
  IC50: 13.3 ± 0.7 µM
[2]; Homo sapiens, KB, 72 h
  IC50: 51.7 ± 1.78 µM
[3]; Homo sapiens, HepG2, 72 h
  IC50: 47.5 ± 2.15 µM
[4]; Homo sapiens, HEK293, 72 h
  IC50: > 65 µM
[5]; Homo sapiens, MCF7, 72 h
  IC50: 19.9 ± 0.89 µM

## O=C1OCC2=C1C1(C(=O)N(Cc3ccc(Cl)cc3)c3ccccc31)C1=C(N2)C(=O)c2ccccc2C1=O (stereo not drawn) [Compound 7j, 1′-(4-Chlorobenzyl)-3H-spiro[benzo[g]furo[3,4-b]quinoline-11,3′-indoline]-1,2′,5,10(4H)-tetraone]
[1]; Homo sapiens, A549, 72 h
  IC50: 6.54 ± 0.69 µM
[2]; Homo sapiens, KB, 72 h
  IC50: 5.6 ± 0.49 µM
[3]; Homo sapiens, HepG2, 72 h
  IC50: 5.78 ± 0.61 µM
[4]; Homo sapiens, HEK293, 72 h
  IC50: 10.3 ± 1.06 µM
[5]; Homo sapiens, MCF7, 72 h
  IC50: 4.09 ± 0.41 µM

## O=C1OCC2=C1C1(C(=O)Nc3c(Br)cc(Br)cc31)C1=C(N2)C(=O)c2ccccc2C1=O (stereo not drawn) [Compound 7f, 5′,7′-Dibromo-3H-spiro[benzo[g]furo[3,4-b]quinoline-11,3′-indoline]-1,2′,5,10(4H)-tetraone]
[1]; Homo sapiens, A549, 72 h
  IC50: 0.9 ± 0.09 µM
[2]; Homo sapiens, KB, 72 h
  IC50: 1.99 ± 0.22 µM
A549 cells [6]; A549, 0.45 μM
  % early apoptosis cells (Q2-4): 1.76%
  % late apoptosis cells (Q2-2): 1.26%
  % necrotic cells (Q2-1): 0.64%
  % total apoptosis cells: 3.02%
A549 cells [6]; A549, 0.9 μM
  % early apoptosis cells (Q2-4): 3.13%
  % late apoptosis cells (Q2-2): 1.83%
  % necrotic cells (Q2-1): 0.94%
A549 cells [6]; A549, 1.8 μM
  % early apoptosis cells (Q2-4): 12.68%
  % late apoptosis cells (Q2-2): 6.72%
  % necrotic cells (Q2-1): 2.53%
  % total apoptosis cells: 19.4%
[3]; Homo sapiens, HepG2, 72 h
  IC50: 3.28 ± 0.39 µM
[4]
  fold lower cytotoxicity against Hek-293 cells than to A549: about 7 fold
[4]; Homo sapiens, HEK293, 72 h
  IC50: 6.7 ± 0.57 µM
A549 cells [7]; A549, 0.45 μM
  % G0/G1: 36.01%
  % G2/M: 13.49%
  % S: 47.96%
A549 cells [7]; A549, 0.9 μM
  % G0/G1: 26.63%
  % G2/M: 4.17%
  % S: 67.93%
A549 cells [7]; A549, 1.8 μM
  % G0/G1: 20.81%
  % G2/M: 13.61%
  % S: 63.88%
[5]; Homo sapiens, MCF7, 72 h
  IC50: 1.84 ± 0.17 µM

## O=C1OCC2=C1C1(C(=O)Nc3ccccc31)C1=C(N2)C(=O)c2ccccc2C1=O (stereo not drawn) [Compound 7a, 3H-Spiro[benzo[g]furo[3,4-b]quinoline-11,3′-indoline]-1,2′,5,10(4H)-tetraone]
[1]; Homo sapiens, A549, 72 h
  IC50: 1.98 ± 0.16 µM
[2]; Homo sapiens, KB, 72 h
  IC50: 5.33 ± 0.62 µM
[3]; Homo sapiens, HepG2, 72 h
  IC50: 5.33 ± 0.62 µM
[4]; Homo sapiens, HEK293, 72 h
  IC50: 4.89 ± 0.44 µM
[5]; Homo sapiens, MCF7, 72 h
  IC50: 1.95 ± 0.21 µM

## O=C1OCC2=C1C1(C(=O)N(Cc3ccc(C(F)(F)F)cc3)c3cc(Br)c(Br)cc31)C1=C(N2)C(=O)c2ccccc2C1=O (stereo not drawn) [Compound 7n, 5′,6′-Dibromo-1′-(4-(trifluoromethyl)benzyl)-3H-spiro[benzo[g]furo[3,4-b]quinoline-11,3′-indoline]-1,2′,5,10(4H)-tetraone]
[1]; Homo sapiens, A549, 72 h
  IC50: 1.03 ± 0.13 µM
[2]; Homo sapiens, KB, 72 h
  IC50: 4.36 ± 0.4 µM
[3]; Homo sapiens, HepG2, 72 h
  IC50: 6.74 ± 0.73 µM
[4]
  fold lower cytotoxicity against Hek-293 cells than to A549: ~22 fold
[4]; Hek-293 vs MCF7
  fold lower cytotoxicity against Hek-293 cells than to MCF7: about 11 fold
[4]; Homo sapiens, HEK293, 72 h
  IC50: 22.9 ± 2.2 µM
[5]; Homo sapiens, MCF7, 72 h
  IC50: 2.11 ± 0.24 µM

## 4′,6′-Dimethyl-3H-spiro[benzo[g]furo[3,4-b]quinoline-11,3′-indoline]-1,2′,5,10(4H)-tetraone [Compound 7g]
[1]; MTT, 3 days incubation
  IC50: 1.67 ± 0.17 µM
[2]; MTT, 3 days incubation
  IC50: 4.85 ± 0.41 µM
[3]; MTT, 3 days incubation
  IC50: 6.74 ± 0.68 µM
[4]; MTT, 3 days incubation
  IC50: 7.27 ± 0.78 µM
[5]; MTT, 3 days incubation
  IC50: 2.62 ± 0.22 µM

## O=C1OCC2=C1C1(C(=O)N(Cc3ccc(C(F)(F)F)cc3)c3ccccc31)C1=C(N2)C(=O)c2ccccc2C1=O (stereo not drawn) [Compound 7i, 1′-(4-(Trifluoromethyl)benzyl)-3H-spiro[benzo[g]furo[3,4-b]quinoline-11,3′-indoline]-1,2′,5,10(4H)-tetraone]
[1]; Homo sapiens, A549, 72 h
  IC50: 7.37 ± 0.83 µM
[2]; Homo sapiens, KB, 72 h
  IC50: 4.65 ± 0.44 µM
[3]; Homo sapiens, HepG2, 72 h
  IC50: 4.5 ± 0.48 µM
[4]; Homo sapiens, HEK293, 72 h
  IC50: 4.04 ± 0.42 µM
[5]; Homo sapiens, MCF7, 72 h
  IC50: 3.72 ± 0.35 µM
